Reference: ChEMBL document CHEMBL1142286, “2-Oxo-tetrahydro-1,8-naphthyridines as selective inhibitors of malarial protein farnesyltransferase and as anti-malarials” (Bioorg Med Chem Lett, 2008)

Legend:
[1] = test system: Plasmodium falciparum; assay: Inhibition of Plasmodium falciparum protein farnesyltransferase at 50 nM
[2] = test system: Plasmodium falciparum; assay: Inhibition of Plasmodium falciparum protein farnesyltransferase at 5 nM
[3] = organism: Rattus norvegicus; assay: Inhibition of rat protein farnesyltransferase at 5 nM
[4] = test system: Plasmodium falciparum; assay: Inhibition of Plasmodium falciparum protein farnesyltransferase at 0.5 nM
[5] = test system: Plasmodium falciparum; assay: Inhibition of Plasmodium falciparum protein farnesyltransferase at 500 nM
[6] = organism: Rattus norvegicus; assay: Inhibition of rat protein farnesyltransferase at 50 nM
[7] = test system: Plasmodium falciparum; assay: Antimalarial activity against chloroquine-resistant Plasmodium falciparum K1 in human red blood cells after 48 hrs; format: functional; settings: K1, 48 h, read-out: ED50 (the source's name)
Outline: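 Parasites grown in red blood cell cultures; ED50 is the concentration that inhibits parasite growth by 50%.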

[8] = test system: Plasmodium falciparum; assay: Antimalarial activity against chloroquine-sensitive Plasmodium falciparum 3D7 in human red blood cells after 48 hrs; format: functional; settings: 3D7, 48 h, read-out: ED50 (the source's name)
Outline: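 P. falciparum strain 3D7 (chloroquine-sensitive) grown in red blood cell cultures. ED50 was taken as the compound concentration that inhibits parasite growth by 50%.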

[9] = organism: Rattus norvegicus; assay: Inhibition of rat protein farnesyltransferase at 5000 nM
[10] = organism: Rattus norvegicus; assay: Inhibition of rat protein farnesyltransferase at 0.5 nM
[11] = (§1) Metabolic stability assessed as half life in mouse liver microsomes; format: ADME, Microsome; settings: liver microsomes
Outline: (§2)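 Compound incubated with mouse liver microsomes. Half-time is for the loss of parent compound, in minutes.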

[12] = organism: Rattus norvegicus; assay: Inhibition of rat protein geranylgeranyltransferase 1 at 1 uM
Outline: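 Run like the rat PFT assay, but with rat PGGT-I (5 ng), H-Ras-CVLL peptide as substrate, and [3H]geranylgeranyl pyrophosphate as donor. Read-out is percent inhibition at a single inhibitor concentration.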

[13] = organism: Rattus norvegicus; assay: Inhibition of rat protein farnesyltransferase at 500 nM
[14] = test system: Liver; assay: as §1; format: ADME, Microsome; settings: microsomes; outline: as §2
[15] = test system: Plasmodium falciparum; assay: Antimalarial activity against Plasmodium falciparum; format: functional; settings: read-out: ED50
Outline: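 P. falciparum parasites (chloroquine-sensitive strain 3D7 and chloroquine-resistant strain K1) were grown in red blood cell cultures with compound. ED50 is the concentration giving 50% inhibition of parasite growth, in nM.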

Work on `Cn1cnc(S(=O)(=O)N(Cc2ccc(S(C)(=O)=O)cc2)C2Cc3cc(C#N)cnc3N(Cc3cncn3C)C2=O)c1` (configuration not stated) yielded an inhibition [1] of 98%, an inhibition [2] of 80% and an inhibition [3] of 0%. It also gave an inhibition [4] of 27%, an inhibition [5] of 99% and an inhibition [6] of 0%. For the same molecule, the EC50 [7] was 300 nM, the EC50 [8] was 420 nM and the inhibition [9] was 47%. The inhibition [10] was 0%, the half-life [11] was 52 min and the inhibition [12] was 0%. It also gave an inhibition [13] of 9%.
`Cn1cnc(S(=O)(=O)N(Cc2ccc(S(C)(=O)=O)cc2)C2Cc3cc(C#N)ccc3N(Cc3cncn3C)C2)c1` (configuration not stated) showed a t1/2 [14] of 15.6 min.
Molecule `Cn1cnc(S(=O)(=O)NC2Cc3cc(C#N)cnc3N(Cc3cncn3C)C2=O)c1` (configuration not stated) has an inhibition [1] of 66%, an inhibition [2] of 32% and an inhibition [3] of 0%. The inhibition [4] was 15%, the inhibition [5] was 94% and the inhibition [6] was 1%. The EC50 [7] was over 5000 nM, the EC50 [8] was over 5000 nM and the inhibition [9] was 39%. For the same molecule, the inhibition [10] was 0%, the inhibition [12] was 0% and the inhibition [13] was 0%.
For `Cn1cnc(S(=O)(=O)NC2Cc3cc(Br)cnc3N(Cc3cncn3C)C2=O)c1` (configuration not stated), the inhibition [1] was 28%, the inhibition [2] was 0% and the inhibition [3] was 5%. It also gave an inhibition [4] of 0%, an inhibition [5] of 74% and an inhibition [6] of 8%. The EC50 [7] was over 5000 nM, the EC50 [8] was over 5000 nM and the inhibition [9] was 51%. For the same molecule, the inhibition [10] was 0%, the inhibition [12] was 16% and the inhibition [13] was 8%.
For `COC(=O)N1CCC(CN(C2Cc3cc(C#N)cnc3N(Cc3cncn3C)C2=O)S(=O)(=O)c2ccccn2)CC1` (configuration not stated), the inhibition [1] was 88%, the inhibition [2] was 16% and the inhibition [4] was 0%. It also gave an inhibition [5] of 97%, an EC50 [7] of 310 nM and an EC50 [8] of 320 nM.
Work on `Cn1cncc1CN1C(=O)C(N(Cc2ccc(S(C)(=O)=O)cc2)S(=O)(=O)c2ccccn2)Cc2cc(C#N)cnc21` (configuration not stated) yielded an inhibition [1] of 48%, an inhibition [2] of 3% and an inhibition [4] of 0%. It also gave an inhibition [5] of 91%, an EC50 [7] of over 5000 nM and an EC50 [8] of 3100 nM. For the same molecule, the half-life [11] was 15 min.
With `COC(=O)N1CCC(CN(C2Cc3cc(C#N)cnc3N(Cc3cncn3C)C2=O)S(=O)(=O)c2cn(C)cn2)CC1` (configuration not stated) the inhibition [1] was 95%, the inhibition [2] was 71% and the inhibition [3] was 7%. The inhibition [4] was 33%, the inhibition [5] was 98% and the inhibition [6] was 28%. It also gave an EC50 [7] of 175 nM, an EC50 [8] of 350 nM and an inhibition [9] of 85%. The inhibition [10] was 0%, the half-life [11] was over 120 min and the inhibition [12] was 5%. For the same molecule, the inhibition [13] was 71%.
In the case of `COC(=O)N1CCC(CN(C2Cc3cc(C#N)ccc3N(Cc3cncn3C)C2)S(=O)(=O)c2ccccn2)CC1` (configuration not stated), the EC50 [15] is reported as 320 nM and the half-life [11] is reported as 5.4 min.
In the case of `COC(=O)N1CCC(CN(C2Cc3cc(C#N)ccc3N(Cc3cncn3C)C2)S(=O)(=O)c2cn(C)cn2)CC1` (configuration not stated), the half-life [11] is reported as 3.8 min.
